# In ChEMBL document CHEMBL3046951, “Volatile constituents from the leaves of Callicarpa japonica Thunb. and their antibacterial activities” (2004):
# Experiments:
# Format in all cases: functional
# [1] = system: Listeria monocytogenes; assay: Antimicrobial activity against Listeria monocytogenes ATCC 19111 assessed as growth inhibition rate at 64.76 mg/l after 72 hr by spectrophotometry; conditions: ATCC 19111, 72 h, read-out: GI
# Summary of the method: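 L. monocytogenes was grown at 30 °C in tryptic soy broth, subcultured for 18 h, and exposed to pure volatile compounds (>95% purity). Growth was followed by Bioscreen C optical density every 24 h for 72 h against a 10% Tween 80 control.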
# [2] = system: Vibrio parahaemolyticus; assay: Antimicrobial activity against Vibrio parahaemolyticus ATCC 33844 assessed as growth inhibition rate at 64.76 mg/l after 72 hr by spectrophotometry; conditions: ATCC 33844, 72 h, read-out: GI
# [3] = system: Salmonella typhimurium; assay: Antimicrobial activity against Salmonella enterica subsp. enterica serovar Typhimurium ATCC 14028 assessed as growth inhibition rate at 64.76 mg/l after 72 hr by spectrophotometry; conditions: ATCC 14028, 72 h, read-out: GI
# [4] = system: Escherichia coli; assay: Antimicrobial activity against Escherichia coli O157:H7 ATCC 43894 assessed as growth inhibition rate at 64.76 mg/l after 72 hr by spectrophotometry; conditions: O157:H7 ATCC 43894, 72 h, read-out: GI
# Summary of the method: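 Authentic volatiles (>95% purity; 2,4-heptadienal 90%) tested against 18 h subcultures. Growth media: E. coli O157:H7 and S. aureus in tryptic soy broth at 37 °C; L. monocytogenes in tryptic soy broth at 30 °C; V. parahaemolyticus in tryptic soy broth + 3% NaCl at 37 °C; S. typhimurium in nutrient broth at 30 °C. Bioscreen C OD every 24 h for 72 h versus 10% Tween 80 control.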
# [5] = system: Staphylococcus aureus; assay: Antimicrobial activity against Staphylococcus aureus ATCC 25923 assessed as growth inhibition rate at 64.76 mg/l after 72 hr by spectrophotometry; conditions: ATCC 25923, 72 h, read-out: GI
# [6] = system: Bacillus cereus; assay: Antimicrobial activity against Bacillus cereus ATCC 11778 assessed as growth inhibition rate at 64.76 mg/l after 72 hr by spectrophotometry; conditions: ATCC 11778, 72 h, read-out: GI
# Summary of the method: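 Pure volatile compounds (purity >95%; one at 90%) were tested against B. cereus ATCC 11778. The strain was grown at 30 °C in nutrient broth for 24 h, then subcultured for 18 h. Optical density was read in a Bioscreen C every 24 h for 72 h, with 10% Tween 80 as the control.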
smiles,measurement,setting,value
C/C1=C\CC/C(C)=C/CC(C)(C)/C=C/C1 [ALPHA-HUMULONE],inhibition of growth at 64.76 µg/mL,[1],13.9%
same,inhibition of growth at 64.76 µg/mL,[2],15.7%
same,inhibition of growth at 64.76 µg/mL,[3],6.9%
same,inhibition of growth at 64.76 µg/mL,[4],4.6%
same,inhibition of growth at 64.76 µg/mL,[5],6.6%
same,inhibition of growth at 64.76 µg/mL,[6],40.1%
